Calls of active or inactive are those of the source. The rule behind the calls is not given here.
Experiments:
A549 = assay: Antiproliferative activity against human A549 cells after 48 hrs by MTT assay; type: functional, cell-based; conditions: A549, 48 h
Outline: (§1)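 Cells in logarithmic growth were seeded at 5 × 10^3 cells/well and left for 24 h, then exposed to a range of compound concentrations for 48 h. MTT (5 mg/mL) was added for 4 h, the formazan was dissolved in DMSO and absorbance read at 570 nm. IC50 is the concentration giving 50% growth inhibition, from at least three independent experiments, mean ± SD. Culture: DMEM, 10% heat-inactivated FBS, penicillin/streptomycin, 37 °C, 5% CO2.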

HeLa [1] = assay: Antiproliferative activity against human HeLa cells after 48 hrs by MTT assay; type: functional, cell-based; outline: as §1
MCF7 = assay: Antiproliferative activity against human MCF7 cells after 48 hrs by MTT assay; type: functional, cell-based; conditions: MCF7, 48 h; outline: as §1
PC-3 = assay: Antiproliferative activity against human PC3 cells after 48 hrs by MTT assay; type: functional, cell-based; conditions: PC-3, 48 h; outline: as §1
A2780 = assay: Antiproliferative activity against human A2780 cells after 48 hrs by MTT assay; type: functional, cell-based; conditions: A2780, 48 h; outline: as §1
HeLa [2] = assay: Induction of apoptosis in human HeLa cells assessed as live cells at 100 nM after 24 hrs by Annexin-V/FITC/propidium iodide staining-based flow cytometry method (reference value: 99.1%); type: functional
HeLa [3] = assay: Induction of apoptosis in human HeLa cells assessed as necrotic cells at 50 nM after 24 hrs by Annexin-V/FITC/propidium iodide staining-based flow cytometry method (reference value: 0.04%); type: functional
HeLa [4] = assay: Induction of apoptosis in human HeLa cells assessed as late apoptotic cells at 25 nM after 24 hrs by Annexin-V/FITC/propidium iodide staining-based flow cytometry method (reference value: 0.26%); type: functional
HeLa [5] = assay: Induction of apoptosis in human HeLa cells assessed as necrotic cells at 25 nM after 24 hrs by Annexin-V/FITC/propidium iodide staining-based flow cytometry method (reference value: 0.04%); type: functional
[6] = Inhibition of porcine brain tubulin polymerization preincubated for 1 min followed by addition of tubulin measured every 60 s for 90 min by DAPI staining-based fluorescence assay; design: species or system Sus scrofa
HeLa [7] = assay: Induction of apoptosis in human HeLa cells assessed as live cells at 50 nM after 24 hrs by Annexin-V/FITC/propidium iodide staining-based flow cytometry method (reference value: 99.1%); type: functional
HeLa [8] = assay: Induction of apoptosis in human HeLa cells assessed as early apoptotic cells at 25 nM after 24 hrs by Annexin-V/FITC/propidium iodide staining-based flow cytometry method (reference value: 0.59%); type: functional
HeLa [9] = assay: Induction of apoptosis in human HeLa cells assessed as early apoptotic cells at 50 nM after 24 hrs by Annexin-V/FITC/propidium iodide staining-based flow cytometry method (reference value: 0.59%); type: functional
HeLa [10] = assay: Cell cycle arrest in human HeLa cells assessed as accumulation at G2/M phase at 25 nM after 24 hrs by propidium iodide staining-based flow cytometry method (reference value: 19.0%); type: functional
HeLa [11] = assay: Induction of apoptosis in human HeLa cells assessed as late apoptotic cells at 50 nM after 24 hrs by Annexin-V/FITC/propidium iodide staining-based flow cytometry method (reference value: 0.26%); type: functional
HeLa [12] = assay: Induction of apoptosis in human HeLa cells assessed as necrotic cells at 100 nM after 24 hrs by Annexin-V/FITC/propidium iodide staining-based flow cytometry method (reference value: 0.04%); type: functional
HeLa [13] = assay: Induction of morphological changes in human HeLa cells assessed as membrane blebbing at 25 to 100 nM after 24 hrs by Hoechst 33342 staining-based laser scanning confocal microscopic method; type: functional, cell-based
HeLa [14] = assay: Cell cycle arrest in human HeLa cells assessed as accumulation at G2/M phase at 50 nM after 24 hrs by propidium iodide staining-based flow cytometry method (reference value: 19.0%); type: functional
HeLa [15] = assay: Induction of morphological changes in human HeLa cells assessed as chromatin condensation at 25 to 100 nM after 24 hrs by Hoechst 33342 staining-based laser scanning confocal microscopic method; type: functional, cell-based
HeLa [16] = assay: Induction of apoptosis in human HeLa cells assessed as late apoptotic cells at 100 nM after 24 hrs by Annexin-V/FITC/propidium iodide staining-based flow cytometry method (reference value: 0.26%); type: functional
HeLa [17] = assay: Cell cycle arrest in human HeLa cells assessed as accumulation at G2/M phase after 24 hrs by propidium iodide staining-based flow cytometry method; type: functional
HeLa [18] = assay: Cell cycle arrest in human HeLa cells assessed as accumulation at G2/M phase at 100 nM after 24 hrs by propidium iodide staining-based flow cytometry method (reference value: 19.0%); type: functional
HeLa [19] = assay: Induction of apoptosis in human HeLa cells assessed as live cells at 25 nM after 24 hrs by Annexin-V/FITC/propidium iodide staining-based flow cytometry method (reference value: 99.1%); type: functional
HeLa [20] = assay: Induction of morphological changes in human HeLa cells assessed as microtubule shrinking at 25 to 100 nM after 24 hrs by Hoechst 33342 staining-based laser scanning confocal microscopic method; type: functional, cell-based
HeLa [21] = assay: Induction of apoptosis in human HeLa cells after 24 hrs by Annexin-V/FITC/propidium iodide staining-based flow cytometry method; type: functional, cell-based
HeLa [22] = assay: Induction of apoptosis in human HeLa cells assessed as early apoptotic cells at 100 nM after 24 hrs by Annexin-V/FITC/propidium iodide staining-based flow cytometry method (reference value: 0.59%); type: functional

Compound: CCCC=C(/C(C)=C/c1ccc(OC)c(O)c1)c1cc(OC)c(OC)c(OC)c1
- IC50 (A549): 2460 nM
- IC50 (HeLa [1]): 3120 nM
- IC50 (MCF7): 3970 nM
- IC50 (PC-3): 4510 nM
- IC50 (A2780): 2930 nM

Compound: C=C(/C(C)=C/c1ccc(OC)c(N)c1)c1cc(OC)c(OC)c(OC)c1
- IC50 (A549): 269 nM
- IC50 (HeLa [1]): 286 nM
- IC50 (MCF7): 356 nM
- IC50 (PC-3): 457 nM
- IC50 (A2780): 279 nM

Compound: C=C(/C(C)=C/c1ccc(OC)c(F)c1)c1cc(OC)c(OC)c(OC)c1
- IC50 (A549): 219 nM
- IC50 (HeLa [1]): 483 nM
- IC50 (MCF7): 412 nM
- IC50 (PC-3): 354 nM
- IC50 (A2780): 561 nM

Compound: C=C(/C(C)=C/c1ccc(OC)cc1)c1cc(OC)c(OC)c(OC)c1
- IC50 (A549): 356 nM
- IC50 (HeLa [1]): 495 nM
- IC50 (MCF7): 965 nM
- IC50 (PC-3): 487 nM
- IC50 (A2780): 839 nM

Compound: C=C(/C=C/c1ccc(OC)c(N)c1)c1cc(OC)c(OC)c(OC)c1
- IC50 (A549): 137 nM
- IC50 (HeLa [1]): 234 nM
- IC50 (MCF7): 786 nM
- IC50 (PC-3): 560 nM
- IC50 (A2780): 582 nM

Compound: CO/C=C(\C=C\c1ccc(OC)c(O)c1)c1cc(OC)c(OC)c(OC)c1
- IC50 (A549): 1600 nM
- IC50 (HeLa [1]): 5630 nM
- IC50 (MCF7): 3260 nM
- IC50 (PC-3): 5320 nM
- IC50 (A2780): 2220 nM

Compound: C=C(/C=C/c1ccc(OC)c(O)c1)c1cc(OC)c(OC)c(OC)c1
- IC50 (A549): 286 nM
- IC50 (HeLa [1]): 320 nM
- IC50 (MCF7): 569 nM
- IC50 (PC-3): 423 nM
- IC50 (A2780): 457 nM

Compound: CC=C(/C=C/c1ccc(OC)c(N)c1)c1cc(OC)c(OC)c(OC)c1
- IC50 (A549): 247 nM
- IC50 (HeLa [1]): 217 nM
- IC50 (MCF7): 247 nM
- IC50 (PC-3): 319 nM
- IC50 (A2780): 137 nM

Compound: CC=C(/C(C)=C/c1ccc(OC)c(O)c1)c1cc(OC)c(OC)c(OC)c1
- IC50 (A549): 637 nM
- IC50 (HeLa [1]): 563 nM
- IC50 (MCF7): 604 nM
- IC50 (PC-3): 789 nM
- IC50 (A2780): 505 nM

Compound: C=C(/C(C)=C/c1ccc(OC)c(O)c1)c1cc(OC)c(OC)c(OC)c1
- Activity (HeLa [2]): 56.7%
- Activity (HeLa [3]): 1.77%
- Activity (HeLa [4]): 3.32%
- Activity (HeLa [5]): 1.56%
- IC50 [6]: 1010 nM
- Activity (HeLa [7]): 62.7%
- Activity (HeLa [8]): 16%
- IC50 (A549): 56 nM
- Activity (HeLa [9]): 29.8%
- Activity (HeLa [10]): 30%
- Activity (HeLa [11]): 5.8%
- Activity (HeLa [12]): 1.91%
- IC50 (HeLa [1]): 60 nM
- Activity (HeLa [13]): Active
- Activity (HeLa [14]): 43%
- Activity (HeLa [15]): Active
- Activity (HeLa [16]): 4.77%
- IC50 (MCF7): 89 nM
- Activity (HeLa [17]): Dose-dependent effect
- Activity (HeLa [18]): 72%
- IC50 (PC-3): 61 nM
- Activity (HeLa [19]): 79.1%
- Activity (HeLa [20]): Active
- Activity (HeLa [21]): Dose-dependent effect
- Activity (HeLa [22]): 36.6%
- IC50 (A2780): 64 nM

Compound: CCC=C(/C(C)=C/c1ccc(OC)c(O)c1)c1cc(OC)c(OC)c(OC)c1
- IC50 (A549): 2020 nM
- IC50 (HeLa [1]): 3120 nM
- IC50 (MCF7): 8240 nM
- IC50 (PC-3): 4230 nM
- IC50 (A2780): 5290 nM

Compound: COc1ccc(/C=C(\C)C(=O)c2cc(OC)c(OC)c(OC)c2)cc1O
- IC50 (A549): 4 nM
- IC50 (HeLa [1]): 5 nM
- IC50 (MCF7): 5 nM
- IC50 (PC-3): 9 nM
- IC50 (A2780): 3 nM

Compound: CCC=C(/C=C/c1ccc(OC)c(N)c1)c1cc(OC)c(OC)c(OC)c1
- IC50 (A549): 398 nM
- IC50 (HeLa [1]): 314 nM
- IC50 (MCF7): 486 nM
- IC50 (PC-3): 285 nM
- IC50 (A2780): 248 nM

Source: ChEMBL document CHEMBL4020716, “The synthesis and evaluation of new butadiene derivatives as tubulin polymerization inhibitors” (Bioorg Med Chem, 2017)
